The record followed here is ChEMBL document CHEMBL5584273, “Investigation of Isobactin Analogues of Teixobactin” (ACS Med Chem Lett, 2024).

Series [1] has as its system Bacillus subtilis. As to the kind of experiment: Antibiotic activity against Bacillus subtilis ATCC 6051 assessed as inhibition of bacterial growth incubated for 16 hrs in presence of 0.002% polysorbate 80. In kind it is functional. In short, it runs like this:
(§1)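 Broth microdilution in media containing 0.002% polysorbate 80. Overnight cultures were grown at 37 °C with shaking in Mueller-Hinton broth. Inoculum was set from background-corrected OD600 to about 5 × 10^5 CFU/mL final. 2-fold dilutions gave final 8 to 0.0078 μg/mL from a DMSO stock. Plates were incubated 16 h at 37 °C and OD600 was read. MIC is the lowest concentration with no growth. Run in quadruplicate technical replicates.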

Series [2] has as its system Staphylococcus epidermidis. As to the kind of experiment: Antibiotic activity against Staphylococcus epidermidis ATCC 14990 assessed as inhibition of bacterial growth incubated for 16 hrs in presence of 0.002% polysorbate 80. In kind it is functional. The procedure, abridged: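 Broth microdilution in media containing 0.002% polysorbate 80. Overnight cultures were grown at 37 °C with shaking in Mueller-Hinton broth. Inoculum was set from background-corrected OD600 to about 5 × 10^5 CFU/mL final. Plates were incubated 16 h at 37 °C and OD600 was read. MIC is the lowest concentration with no growth. Run in quadruplicate technical replicates.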

Series [3] relates to Staphylococcus aureus. As to the kind of experiment: Antibiotic activity against methicillin-sensitive Staphylococcus aureus ATCC 29213 assessed as inhibition of bacterial growth incubated for 16 hrs in presence of 0.002% polysorbate 80. In kind it is functional. In short, it runs like this: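 Overnight culture from glycerol stock in Mueller-Hinton broth at 37 °C with shaking; all media contain 0.002% polysorbate 80. DMSO stock (1 mg/mL) diluted in medium; 2-fold series, final 8–0.0078 μg/mL; inoculum ~5 × 10^5 CFU/mL (OD600-normalised).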

Series [4] deals with Staphylococcus aureus. Nature of the series: Antibiotic activity against methicillin-resistant Staphylococcus aureus ATCC 700698 assessed as inhibition of bacterial growth incubated for 16 hrs in presence of 0.002% polysorbate 80. In kind it is functional. In short, it runs like this: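 Overnight culture from glycerol stock in brain heart infusion broth at 37 °C with shaking; all media contain 0.002% polysorbate 80. DMSO stock (1 mg/mL) diluted in medium; 2-fold series, final 8–0.0078 μg/mL; inoculum ~5 × 10^5 CFU/mL (OD600-normalised).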

The test system of series [5] is Enterococcus faecalis. As to the kind of experiment: Antibiotic activity against vancomycin-resistant Enterococcus faecalis ATCC 51299 assessed as inhibition of bacterial growth incubated for 16 hrs in presence of 0.002% polysorbate 80. In kind it is functional.
Series [6] deals with Escherichia coli. As to the kind of experiment: Antibiotic activity against Escherichia coli ATCC 10798 assessed as inhibition of bacterial growth incubated for 16 hrs in presence of 0.002% polysorbate 80. In kind it is functional. In short, it runs like this:
as §1

Series [7] can be described thus: Solubility in PBS buffer at pH 7.4 at 0.5 mg/ml by HPLC analysis. The class given is physicochemical.
Series [8] deals with HeLa. Nature of the series: Cytotoxicity against human HeLa cells at 50 uM by promega cytotox-glo assay. The class given is toxicity, cell-based. In short, it runs like this:
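HeLa cells were exposed to compound at concentrations up to 50 μM. Cytotoxicity was read with the Cytotox-Glo luminescent assay.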

Series [9] deals with Erythrocyte. As to the kind of experiment: Hemolytic activity in human Red blood cell at 25 microg/ml in absence of polysorbate 80. Particulars: dose 25 µg/ml. In kind it is toxicity, cell-based. The procedure, abridged:
(§2)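 Human red blood cells were tested with and without 0.002% polysorbate 80. Triton X-100 served as the 100% lysis control and water (vehicle) as the 0% lysis control. 1.25 μM melittin was an added positive control.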

Series [10] can be described thus: Hemolytic activity in human Red blood cell assessed as hemolysis at 100 microg/ml in presence of 0.002% polysorbate 80 relative to control. In kind it is toxicity, cell-based, Erythrocyte. The settings on record: red blood cells (erythrocytes), at 100 µg/mL, read-out: Activity. In short, it runs like this:
as §2

Bridge positions count the residues as written; N and C are the ends. Square brackets hold non-standard residues; d marks the D form. Side chains are listed from the residue outwards. Peptide text beside a SMILES is read from it. I, II: the chains in the order shown. * marks the point of attachment. Ser(O-(NMe-dPhe-Ile)) = CC[C@H](C)[C@H](NC(=O)[C@@H](Cc1ccccc1)NC)C(=O)OC[C@H](N)C(=O)*; d(aIle) = CC[C@H](C)[C@@H](N)C(=O)O; dNMeF = CN[C@H](Cc1ccccc1)C(=O)O; Chg = N[C@H](C(=O)O)C1CCCCC1

What is called MIC is the lowest concentration that inhibits growth of the organism.

As for `CC[C@H](C)[C@H](NC(=O)[C@@H](Cc1ccccc1)NC)C(=O)N[C@@H](CO)C(=O)N[C@H](CCC(N)=O)C(=O)N[C@@H](C(=O)N[C@H](C(=O)OC[C@H](N)C(=O)N[C@H]1C(=O)N[C@@H](C)C(=O)N[C@@H](C[C@H]2CNC(=N)N2)C(=O)N[C@@H]([C@@H](C)CC)C(=O)O[C@H]1C)[C@@H](C)CC)[C@@H](C)CC`, the MIC in [1] was 0.062 mg/L; in [2], 0.25 mg/L; in series [3], 0.5 mg/L; in series [4] it was 0.5 mg/L; in series [5] it was 0.5 mg/L; in series [6], over 8 mg/L.
Turning to `CC[C@H](C)[C@H](NC(=O)[C@@H](Cc1ccccc1)NC)C(=O)N[C@@H](CO)C(=O)N[C@H](CCCNC(=N)N)C(=O)N[C@@H](C(=O)N[C@H](C(=O)N[C@@H](CO)C(=O)N[C@H]1C(=O)N[C@@H](C)C(=O)N[C@@H](C2CCCCC2)C(=O)N[C@@H]([C@@H](C)CC)C(=O)O[C@H]1C)[C@@H](C)CC)[C@@H](C)CC`, in [2], the MIC stood at 0.125 mg/L. Further, the solubility entry in series [7] is given as “Insoluble”. Moreover, in series [8], the Activity entry is “Toxic”.
For the compound `CC[C@H](C)[C@H](NC(=O)[C@@H](Cc1ccccc1)NC)C(=O)N[C@@H](CO)C(=O)N[C@H](CCCNC(=N)N)C(=O)N[C@@H](C(=O)N[C@H](C(=O)N[C@@H](CO)C(=O)N[C@H]1C(=O)N[C@@H](C)C(=O)N[C@@H](CC(C)C)C(=O)N[C@@H]([C@@H](C)CC)C(=O)O[C@H]1C)[C@@H](C)CC)[C@@H](C)CC`, the MIC in [3] was 0.25 mg/L.
As to `CC[C@H](C)[C@H](NC(=O)[C@@H](Cc1ccccc1)NC)C(=O)OC[C@H](N)C(=O)N[C@H](CCCNC(=N)N)C(=O)N[C@@H](C(=O)N[C@H](C(=O)OC[C@H](N)C(=O)N[C@H]1C(=O)N[C@@H](C)C(=O)N[C@@H](CC(C)C)C(=O)N[C@@H]([C@@H](C)CC)C(=O)O[C@H]1C)[C@@H](C)CC)[C@@H](C)CC` (H-S([Ile-d(aIle)-dR-Ser(O-(NMe-dPhe-Ile))])[dT]ALI; ester 2-C), the MIC in series [1] is 0.016 mg/L; in series [4], 1 mg/L.
For `CC[C@H](C)[C@H](NC(=O)[C@@H](Cc1ccccc1)NC)C(=O)OC[C@H](N)C(=O)N[C@H](CCCNC(=N)N)C(=O)N[C@@H](C(=O)N[C@H](C(=O)OC[C@H](N)C(=O)N[C@H]1C(=O)N[C@@H](C)C(=O)N[C@@H](C2CCCCC2)C(=O)N[C@@H]([C@@H](C)CC)C(=O)O[C@H]1C)[C@@H](C)CC)[C@@H](C)CC` (H-S([Ile-d(aIle)-dR-Ser(O-(NMe-dPhe-Ile))])[dT]A[Chg]I; ester 2-C), the MIC stood at 0.125 mg/L in series [1], 1 mg/L in series [4] and 1 mg/L in series [5]. The solubility entry in series [7] was “Insoluble”. Further, the results for the Activity result in [8] and in [9] were “Toxic” and “Non-Toxic”, respectively. Also, in series [10], the hemolysis at 100 microg/ml is 0%.
`CC[C@H](C)[C@H](NC(=O)[C@H](NC(=O)[C@@H](CCCNC(=N)N)NC(=O)[C@@H](N)COC(=O)[C@@H](NC(=O)[C@@H](Cc1ccccc1)NC)[C@@H](C)CC)[C@@H](C)CC)C(=O)N[C@@H](CO)C(=O)N[C@H]1C(=O)N[C@@H](C)C(=O)N[C@@H](CC(C)C)C(=O)N[C@@H]([C@@H](C)CC)C(=O)O[C@H]1C` (H-S([Ile-dNMeF])[dR][d(aIle)]IS[dT]ALI; ester 6-C): the minimal inhibitory concentration (MIC) in series [1] came to 0.008 mg/L; in series [2], 0.031 mg/L; in series [4], 0.5 mg/L.
Consider `CC[C@H](C)[C@H](NC(=O)[C@H](NC(=O)[C@@H](CCCNC(=N)N)NC(=O)[C@@H](N)COC(=O)[C@@H](NC(=O)[C@@H](Cc1ccccc1)NC)[C@@H](C)CC)[C@@H](C)CC)C(=O)N[C@@H](CO)C(=O)N[C@H]1C(=O)N[C@@H](C)C(=O)N[C@@H](C2CCCCC2)C(=O)N[C@@H]([C@@H](C)CC)C(=O)O[C@H]1C` (H-S([Ile-dNMeF])[dR][d(aIle)]IS[dT]A[Chg]I; ester 6-C), for which the MIC in series [5] came out at 1 mg/L. Besides, the solubility entry in series [7] is listed as “Insoluble”. Besides, the figures for the Activity result in series [8] and in series [9] were “Toxic” and “Non-Toxic”, respectively. Also, the hemolysis at 100 microg/ml in series [10] was 0%.
Consider `CC[C@H](C)[C@H](NC(=O)[C@@H](Cc1ccccc1)NC)C(=O)N[C@@H](CO)C(=O)N[C@H](CCCNC(=N)N)C(=O)N[C@@H](C(=O)N[C@H](C(=O)OC[C@H](N)C(=O)N[C@H]1C(=O)N[C@@H](C)C(=O)N[C@@H](CC(C)C)C(=O)N[C@@H]([C@@H](C)CC)C(=O)O[C@H]1C)[C@@H](C)CC)[C@@H](C)CC` (I: H-[dNMeF]IS[dR][d(aIle)]I / II: H-S[dT]ALI; ester I:C-II:1, II:2-II:C), for which the values for the MIC in [2], in [3] and in series [5] were 0.016 mg/L, 0.125 mg/L and 1 mg/L, respectively.
For `CC[C@H](C)[C@H](NC(=O)[C@@H](Cc1ccccc1)NC)C(=O)N[C@@H](CO)C(=O)N[C@H](CCCNC(=N)N)C(=O)N[C@@H](C(=O)N[C@H](C(=O)OC[C@H](N)C(=O)N[C@H]1C(=O)N[C@@H](C)C(=O)N[C@@H](C2CCCCC2)C(=O)N[C@@H]([C@@H](C)CC)C(=O)O[C@H]1C)[C@@H](C)CC)[C@@H](C)CC` (I: H-[dNMeF]IS[dR][d(aIle)]I / II: H-S[dT]A[Chg]I; ester I:C-II:1, II:2-II:C), the MIC in [3] and in series [4] was 1 mg/L each time. Also, the solubility result in [7] is reported as “Insoluble”. Further, the figures for the Activity entry in series [8] and in series [9] were “Toxic” and “Non-Toxic”, respectively. Also, the hemolysis at 100 microg/ml in series [10] was 0%.
Turning to `CN[C@H](CC(C)C)C(=O)N[C@H]1C(=O)N[C@@H](CC(N)=O)C(=O)N[C@H]2C(=O)N[C@H]3C(=O)N[C@H](C(=O)N[C@H](C(=O)O)c4cc(O)cc(O)c4-c4cc3ccc4O)[C@H](O)c3ccc(c(Cl)c3)Oc3cc2cc(c3O[C@@H]2O[C@H](CO)[C@@H](O)[C@H](O)[C@H]2O[C@H]2C[C@](C)(N)[C@H](O)[C@H](C)O2)Oc2ccc(cc2Cl)[C@H]1O` [VANCOMYCIN], the minimal inhibitory concentration (MIC) in [1] is 0.5 mg/L; in series [5], over 8 mg/L.
